These results are taken from publication PMC12541583 (Acta Pharmaceutica Sinica. B, 2025).

Molecules are shown by their SMILES.

The target of data set [1] is PARP1 (Rattus norvegicus, UniProt P27008). Description: In vitro autoradiography of [18F]AZD9574 on rat brain sections. Format: binding. The conditions noted are these: blocker 10 μmol/L.
The next data set has as its target CYP2C19 (Homo sapiens, UniProt P33261). Description: CYP interactions, CYP2C19. Format: in vitro ADME.
The target of the next data set is CYP3A4 (Homo sapiens, UniProt P08684). Description: CYP interactions, CYP3A4. Format: in vitro ADME.
The target in a further data set is CYP2D6 (Homo sapiens, UniProt P10635). As to the kind of experiment: CYP interactions, CYP2D6. The class given is in vitro ADME.
The target of the next data set is T1, CYP19A (Homo sapiens, UniProt P11511).
T1 sequence (P11511 1-503): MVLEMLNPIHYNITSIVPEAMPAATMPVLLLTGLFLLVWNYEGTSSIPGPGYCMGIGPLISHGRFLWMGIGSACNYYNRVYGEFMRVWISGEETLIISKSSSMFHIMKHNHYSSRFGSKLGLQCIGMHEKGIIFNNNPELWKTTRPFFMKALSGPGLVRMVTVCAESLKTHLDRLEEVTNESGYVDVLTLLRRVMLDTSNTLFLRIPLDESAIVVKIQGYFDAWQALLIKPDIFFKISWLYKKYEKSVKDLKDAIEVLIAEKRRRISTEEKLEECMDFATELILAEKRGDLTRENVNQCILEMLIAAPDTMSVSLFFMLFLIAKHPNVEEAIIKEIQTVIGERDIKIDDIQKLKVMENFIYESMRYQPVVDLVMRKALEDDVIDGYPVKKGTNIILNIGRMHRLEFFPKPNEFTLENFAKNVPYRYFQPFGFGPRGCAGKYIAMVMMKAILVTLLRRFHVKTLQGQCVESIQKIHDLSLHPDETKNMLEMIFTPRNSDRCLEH
As to the kind of experiment: CYP interactions, CYP19A. The class given is in vitro ADME.

For data set [2], the system named is PARP1. As to the kind of experiment: In vitro autoradiography of [18F]AZD9574 on NHP cerebellum brain sections. Format: binding. The conditions noted are these: blocker 10 μmol/L. The method in brief:
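Rat and NHP brain sections were pre-incubated 10 min at ambient temperature in 50 mmol/L Tris–HCl with 0.1% BSA. They were then incubated 1 h with radioligand (~4 μCi/mL, ~4 nmol/L), with blockers at 10 μmol/L added beforehand. Sections were rinsed twice for 2 min in ice-cold buffer with ethanol, dipped in cold water, air-dried and exposed to imaging plates overnight. ROI radioactivity was taken as % of control; mean ± SD, n = 3.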

For another data set, the target named is CYP2C9 (Homo sapiens, UniProt P11712). Description: CYP interactions, CYP2C9. The class given is in vitro ADME.
Data set [3] has as its target PARP1 (Macaca mulatta, UniProt H9FQ77). As to the kind of experiment: NHP PET imaging of [18F]AZD9574, baseline and blocking. The class given is in vivo, rhesus monkeys. The method in brief:
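An iv bolus of tracer (4.05 ± 0.54 mCi) was followed by 90 min dynamic 3D PET acquisition in 36 frames. ROIs were drawn on co-registered T1-weighted MRI. Regional SUV time–activity curves were generated; baseline scans n = 2 animals.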

For a further data set, the system named is HepG2 cells. As to the kind of experiment: CellTiter-Glo luminescent cell viability assay in HepG2 cells. The conditions noted are these: Homo sapiens, HepG2, read-out: HepG2 IC50. The class given is cell-based. On the technique in general: ATP-based viability assays read luminescence as a measure of living cells.
In the next data set the target is MDR1 (P-gp) (Homo sapiens, UniProt P08183). Description: In vitro Pg-P efflux assay. The conditions noted are these: not told. The class given is in vitro ADME.
In another data set the target is T2, CYP1A2 (Homo sapiens, UniProt P05177).
T2 sequence (P05177 1-516): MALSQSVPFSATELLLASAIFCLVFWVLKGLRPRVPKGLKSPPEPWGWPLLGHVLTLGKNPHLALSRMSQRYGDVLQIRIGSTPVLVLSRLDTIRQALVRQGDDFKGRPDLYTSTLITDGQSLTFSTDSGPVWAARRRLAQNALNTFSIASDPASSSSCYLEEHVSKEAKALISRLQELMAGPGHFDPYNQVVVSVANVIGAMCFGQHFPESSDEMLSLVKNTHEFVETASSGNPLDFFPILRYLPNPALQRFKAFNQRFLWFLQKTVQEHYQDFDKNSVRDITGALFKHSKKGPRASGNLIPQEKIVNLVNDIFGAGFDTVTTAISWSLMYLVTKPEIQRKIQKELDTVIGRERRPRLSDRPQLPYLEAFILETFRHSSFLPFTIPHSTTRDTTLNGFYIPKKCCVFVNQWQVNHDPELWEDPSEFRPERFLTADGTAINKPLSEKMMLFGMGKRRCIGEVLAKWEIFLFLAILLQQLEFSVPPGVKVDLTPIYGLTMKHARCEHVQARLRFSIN
As to the kind of experiment: CYP interactions, CYP1A2. The class given is in vitro ADME.

The target of data set [4] is human ether-a-go-go-related gene (hERG) channel (Homo sapiens, UniProt Q12809). As to the kind of experiment: In vitro hERG channel safety. On the technique in general: Block of hERG is tested as a sign of cardiac risk.
The subject of the next data set is PC3 cell lines. Description: In vitro cellular uptake and blocking of [18F]AZD9574 in PC3 cells. The class given is cell-based. The following applies: blocker 1 μmol/L. The method in brief:
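PC3 cells were grown in F-12K with 10% FBS and 1% penicillin–streptomycin at 37 °C, 5% CO2, and seeded at 1×10^5 cells/well 24 h before use. After two PBS rinses, 1 μCi/well tracer plus blocking agent was added in serum-free medium for 60 min at 37 °C. Cells were rinsed twice with cold PBS, lysed in 0.1 mol/L NaOH and counted in a gamma counter.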

PARP1 (Rattus norvegicus, UniProt P27008), sequence (P27008 whole entry): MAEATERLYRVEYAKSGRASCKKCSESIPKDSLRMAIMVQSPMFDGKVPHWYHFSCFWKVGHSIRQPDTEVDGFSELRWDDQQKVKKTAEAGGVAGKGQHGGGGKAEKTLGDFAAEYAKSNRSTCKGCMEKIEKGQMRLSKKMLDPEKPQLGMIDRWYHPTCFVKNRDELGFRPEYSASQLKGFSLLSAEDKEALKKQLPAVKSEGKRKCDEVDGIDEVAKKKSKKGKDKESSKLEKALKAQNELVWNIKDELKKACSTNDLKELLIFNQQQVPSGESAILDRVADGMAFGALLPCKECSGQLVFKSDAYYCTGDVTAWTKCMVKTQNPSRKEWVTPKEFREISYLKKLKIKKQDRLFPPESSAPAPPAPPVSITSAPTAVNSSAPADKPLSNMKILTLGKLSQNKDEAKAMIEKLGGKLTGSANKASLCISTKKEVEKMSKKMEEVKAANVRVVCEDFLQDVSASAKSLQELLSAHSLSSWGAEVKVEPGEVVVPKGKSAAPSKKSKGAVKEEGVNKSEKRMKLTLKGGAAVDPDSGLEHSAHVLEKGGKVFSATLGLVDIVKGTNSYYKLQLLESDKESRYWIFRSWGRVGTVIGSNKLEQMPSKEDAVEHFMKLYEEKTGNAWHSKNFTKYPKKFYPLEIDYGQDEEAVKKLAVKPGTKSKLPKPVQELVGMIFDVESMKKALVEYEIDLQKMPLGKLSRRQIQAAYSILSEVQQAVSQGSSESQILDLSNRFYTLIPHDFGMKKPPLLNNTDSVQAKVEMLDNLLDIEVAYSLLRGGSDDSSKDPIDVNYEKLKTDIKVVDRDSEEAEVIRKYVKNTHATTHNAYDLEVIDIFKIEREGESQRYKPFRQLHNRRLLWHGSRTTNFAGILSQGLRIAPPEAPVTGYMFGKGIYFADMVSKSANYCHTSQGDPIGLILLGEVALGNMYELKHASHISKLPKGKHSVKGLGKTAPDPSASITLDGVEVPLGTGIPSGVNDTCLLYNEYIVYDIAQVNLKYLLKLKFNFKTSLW
PARP1 (Macaca mulatta, UniProt H9FQ77), sequence (H9FQ77 1-1014): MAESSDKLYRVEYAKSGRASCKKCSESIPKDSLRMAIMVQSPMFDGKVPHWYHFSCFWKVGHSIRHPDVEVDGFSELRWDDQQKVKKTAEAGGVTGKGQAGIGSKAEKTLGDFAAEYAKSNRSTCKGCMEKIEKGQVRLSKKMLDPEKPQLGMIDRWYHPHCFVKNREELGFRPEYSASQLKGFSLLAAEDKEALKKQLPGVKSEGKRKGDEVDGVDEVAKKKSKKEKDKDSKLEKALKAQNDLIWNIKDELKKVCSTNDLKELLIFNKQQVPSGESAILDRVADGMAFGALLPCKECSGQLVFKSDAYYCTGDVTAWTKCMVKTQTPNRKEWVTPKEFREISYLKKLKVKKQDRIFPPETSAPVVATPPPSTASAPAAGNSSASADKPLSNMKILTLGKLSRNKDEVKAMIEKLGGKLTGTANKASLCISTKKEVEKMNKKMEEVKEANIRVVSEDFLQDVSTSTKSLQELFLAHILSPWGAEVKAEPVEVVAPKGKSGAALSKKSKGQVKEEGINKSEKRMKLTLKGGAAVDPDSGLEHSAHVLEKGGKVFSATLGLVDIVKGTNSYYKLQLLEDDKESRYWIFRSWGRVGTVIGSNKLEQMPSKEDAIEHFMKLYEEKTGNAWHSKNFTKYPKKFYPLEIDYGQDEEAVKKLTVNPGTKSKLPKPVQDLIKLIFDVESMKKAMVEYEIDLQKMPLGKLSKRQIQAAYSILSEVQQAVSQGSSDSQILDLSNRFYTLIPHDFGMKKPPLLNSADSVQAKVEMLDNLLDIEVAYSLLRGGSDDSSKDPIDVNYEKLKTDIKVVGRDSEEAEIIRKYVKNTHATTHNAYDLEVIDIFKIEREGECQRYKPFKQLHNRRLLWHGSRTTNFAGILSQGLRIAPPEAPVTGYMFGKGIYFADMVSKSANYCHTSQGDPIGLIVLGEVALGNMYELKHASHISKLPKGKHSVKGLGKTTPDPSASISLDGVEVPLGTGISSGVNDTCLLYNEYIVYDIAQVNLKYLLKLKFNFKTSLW
CYP3A4, sequence (P08684 whole entry, species assumed): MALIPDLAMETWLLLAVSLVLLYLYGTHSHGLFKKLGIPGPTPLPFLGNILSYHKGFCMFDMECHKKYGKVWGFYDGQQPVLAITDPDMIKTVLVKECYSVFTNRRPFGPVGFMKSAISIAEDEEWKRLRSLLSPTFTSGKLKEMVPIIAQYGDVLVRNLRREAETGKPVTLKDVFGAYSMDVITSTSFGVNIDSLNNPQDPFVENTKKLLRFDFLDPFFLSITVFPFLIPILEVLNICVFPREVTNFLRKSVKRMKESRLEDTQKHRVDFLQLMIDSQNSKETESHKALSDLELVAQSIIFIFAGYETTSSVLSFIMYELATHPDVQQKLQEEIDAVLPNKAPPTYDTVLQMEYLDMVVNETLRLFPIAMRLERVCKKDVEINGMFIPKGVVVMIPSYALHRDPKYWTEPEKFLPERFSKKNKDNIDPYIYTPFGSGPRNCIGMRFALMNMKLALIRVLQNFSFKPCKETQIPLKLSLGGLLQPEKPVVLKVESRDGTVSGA
CYP2C19, sequence (P33261 whole entry, species assumed): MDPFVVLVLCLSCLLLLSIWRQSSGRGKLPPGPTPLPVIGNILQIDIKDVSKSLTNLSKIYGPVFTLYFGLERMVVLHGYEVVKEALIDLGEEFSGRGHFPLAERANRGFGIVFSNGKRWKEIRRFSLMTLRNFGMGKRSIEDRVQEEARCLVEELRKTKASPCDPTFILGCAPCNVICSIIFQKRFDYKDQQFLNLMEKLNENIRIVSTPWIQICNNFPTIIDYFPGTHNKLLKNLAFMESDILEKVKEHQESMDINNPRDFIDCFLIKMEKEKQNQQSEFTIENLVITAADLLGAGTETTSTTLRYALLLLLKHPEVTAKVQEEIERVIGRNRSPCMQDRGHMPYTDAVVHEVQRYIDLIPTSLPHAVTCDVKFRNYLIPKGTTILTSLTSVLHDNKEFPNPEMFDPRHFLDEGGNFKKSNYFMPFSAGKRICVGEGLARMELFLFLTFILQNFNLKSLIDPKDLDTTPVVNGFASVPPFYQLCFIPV
human ether-a-go-go-related gene (hERG) channel, sequence (Q12809 whole entry): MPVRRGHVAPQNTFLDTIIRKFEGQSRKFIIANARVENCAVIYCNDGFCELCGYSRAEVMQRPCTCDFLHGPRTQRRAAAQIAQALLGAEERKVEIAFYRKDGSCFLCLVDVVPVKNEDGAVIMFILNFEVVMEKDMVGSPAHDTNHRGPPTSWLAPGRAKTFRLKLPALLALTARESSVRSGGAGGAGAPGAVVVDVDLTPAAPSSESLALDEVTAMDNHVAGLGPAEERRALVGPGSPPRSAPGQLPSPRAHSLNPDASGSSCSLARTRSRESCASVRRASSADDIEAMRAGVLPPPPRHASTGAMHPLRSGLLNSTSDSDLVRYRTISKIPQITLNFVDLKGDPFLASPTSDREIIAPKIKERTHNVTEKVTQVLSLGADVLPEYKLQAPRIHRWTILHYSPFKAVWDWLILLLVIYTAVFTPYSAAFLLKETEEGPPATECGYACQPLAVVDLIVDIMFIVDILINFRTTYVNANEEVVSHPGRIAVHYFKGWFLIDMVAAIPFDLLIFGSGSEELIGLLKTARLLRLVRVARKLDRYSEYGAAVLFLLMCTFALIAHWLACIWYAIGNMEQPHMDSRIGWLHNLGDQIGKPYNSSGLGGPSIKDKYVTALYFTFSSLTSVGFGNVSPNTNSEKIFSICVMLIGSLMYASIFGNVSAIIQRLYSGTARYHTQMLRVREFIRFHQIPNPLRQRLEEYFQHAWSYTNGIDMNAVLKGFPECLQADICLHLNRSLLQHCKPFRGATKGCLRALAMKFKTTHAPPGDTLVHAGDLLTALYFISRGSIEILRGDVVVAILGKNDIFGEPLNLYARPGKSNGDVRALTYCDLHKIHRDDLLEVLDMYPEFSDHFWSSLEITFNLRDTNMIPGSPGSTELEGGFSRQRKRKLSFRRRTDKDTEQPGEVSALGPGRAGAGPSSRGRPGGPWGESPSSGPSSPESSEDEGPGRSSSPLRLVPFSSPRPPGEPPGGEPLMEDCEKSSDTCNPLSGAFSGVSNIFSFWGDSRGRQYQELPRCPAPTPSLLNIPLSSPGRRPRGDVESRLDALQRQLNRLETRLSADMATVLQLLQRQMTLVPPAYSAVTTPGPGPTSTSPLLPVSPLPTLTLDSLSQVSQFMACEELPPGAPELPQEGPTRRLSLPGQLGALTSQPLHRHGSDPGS
CYP2D6, sequence (P10635 whole entry, species assumed): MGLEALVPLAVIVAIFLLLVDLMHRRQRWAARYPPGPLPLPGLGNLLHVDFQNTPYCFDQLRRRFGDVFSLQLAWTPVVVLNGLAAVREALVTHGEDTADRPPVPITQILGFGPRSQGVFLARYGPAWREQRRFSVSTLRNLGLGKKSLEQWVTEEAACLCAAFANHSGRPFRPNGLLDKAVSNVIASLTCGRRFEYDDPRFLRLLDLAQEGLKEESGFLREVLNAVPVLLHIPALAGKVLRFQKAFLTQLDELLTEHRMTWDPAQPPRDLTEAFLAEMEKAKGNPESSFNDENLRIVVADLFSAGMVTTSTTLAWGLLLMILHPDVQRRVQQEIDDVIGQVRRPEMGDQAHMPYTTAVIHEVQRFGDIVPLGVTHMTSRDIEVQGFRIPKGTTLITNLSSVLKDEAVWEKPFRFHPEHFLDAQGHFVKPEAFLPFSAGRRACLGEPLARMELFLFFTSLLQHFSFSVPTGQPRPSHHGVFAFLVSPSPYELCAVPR

Consider `COC1CCN(C(=O)c2cc(Cc3n[nH]c(=O)c4ccccc34)ccc2F)CC1` [AZD2461], for which the “reduction of [18F]AZD9574 radioactivity accumulation in all brain regions” value (from here on “reduction … in all brain regions”) at PARP1 [1] was “greater than 85%”.
Usually IC50 stands for the concentration that inhibits the measured activity by half. In general, Papp A→B refers to the apparent permeability from the apical to the basolateral side of a cell layer. Higher therefore signals fast passage. In the case of `CNC(=O)c1ccc(N2CCN(Cc3ccc4nc(C)c(=O)[nH]c4c3F)CC2)c(F)n1` [compound 5, 6-fluoro-5-(4-((5-fluoro-2-methyl-3-oxo-3,4-dihydroquinoxalin-6-yl)methyl)piperazin-1-yl)-N-methylpicolinamide], the IC50 against CYP2C19 was greater than 5 µM; against CYP3A4, greater than 5 µM; on CYP2D6 it was greater than 5 µM; against CYP19A, greater than 5 µM; on CYP2C9 it was greater than 5 µM; with HepG2 cells, greater than 100 µM. Moreover, the IC50 was greater than 5 µM against CYP1A2 and greater than 100 µM in data set [4]. For the same compound, the “effect on [18F]AZD9574 uptake in the cerebellum” value with PARP1 [2] is reported as “substantial uptake reduction”. In addition, the entries for the “reduction of [18F]AZD9574 radioactivity accumulation in the cerebellum (area under curve 60-90 min)” value on PARP1 [3] (pretreatment 0.05 mg/kg) and at PARP1 [3] (pretreatment 0.5 mg/kg) were 37.7% and 63.4%, respectively. The compound further had a Papp A→B at MDR1 (P-gp) of 42.5 ×10⁻⁶ cm/s.
Turning to `O=C(c1cc(Cc2n[nH]c(=O)c3ccccc23)ccc1F)N1CCN(C(=O)C2CC2)CC1` [olaparib, reference compound], the “effect on [18F]AZD9574 uptake in the cerebellum” value with PARP1 [2] is on record as “substantial uptake reduction”. The “effect on [18F]AZD9574 uptake” value in the data set on PC3 cell lines was “significantly attenuated”.
For the compound `C[C@]12CCCN1CC1=NNC(=O)c3cc(F)cc4[nH]c2c1c34` [pamiparib], the “reduction … in all brain regions” value at PARP1 [1] is “greater than 85%”.
Turning to `CNCc1ccc(-c2[nH]c3cc(F)cc4c3c2CCNC4=O)cc1` [rucaparib], at PARP1 [1], the “reduction … in all brain regions” value is “greater than 85%”.
In the case of `C[C@]1(c2nc3c(C(N)=O)cccc3[nH]2)CCCN1` [veliparib], the “reduction … in all brain regions” value at PARP1 [1] was “greater than 85%”.
